The source made the active and inactive calls. The rule behind the calls is not given here.
Columns and labels:
[1] = target: T1, Rho-associated protein kinase 2 (Homo sapiens, UniProt O75116); assay: Inhibition of wild type partial length human ROCK1 (M1 to T431 residues) expressed in Mammalian expression system by Euro-fins kinase profiler assay
Method in brief: (§1)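 IC50 values from the Eurofins Kinase Profiler service; averages of two independent experiments, mean ± SD.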
Target sequence in this assay (O75116 whole entry, the tested form may be a part): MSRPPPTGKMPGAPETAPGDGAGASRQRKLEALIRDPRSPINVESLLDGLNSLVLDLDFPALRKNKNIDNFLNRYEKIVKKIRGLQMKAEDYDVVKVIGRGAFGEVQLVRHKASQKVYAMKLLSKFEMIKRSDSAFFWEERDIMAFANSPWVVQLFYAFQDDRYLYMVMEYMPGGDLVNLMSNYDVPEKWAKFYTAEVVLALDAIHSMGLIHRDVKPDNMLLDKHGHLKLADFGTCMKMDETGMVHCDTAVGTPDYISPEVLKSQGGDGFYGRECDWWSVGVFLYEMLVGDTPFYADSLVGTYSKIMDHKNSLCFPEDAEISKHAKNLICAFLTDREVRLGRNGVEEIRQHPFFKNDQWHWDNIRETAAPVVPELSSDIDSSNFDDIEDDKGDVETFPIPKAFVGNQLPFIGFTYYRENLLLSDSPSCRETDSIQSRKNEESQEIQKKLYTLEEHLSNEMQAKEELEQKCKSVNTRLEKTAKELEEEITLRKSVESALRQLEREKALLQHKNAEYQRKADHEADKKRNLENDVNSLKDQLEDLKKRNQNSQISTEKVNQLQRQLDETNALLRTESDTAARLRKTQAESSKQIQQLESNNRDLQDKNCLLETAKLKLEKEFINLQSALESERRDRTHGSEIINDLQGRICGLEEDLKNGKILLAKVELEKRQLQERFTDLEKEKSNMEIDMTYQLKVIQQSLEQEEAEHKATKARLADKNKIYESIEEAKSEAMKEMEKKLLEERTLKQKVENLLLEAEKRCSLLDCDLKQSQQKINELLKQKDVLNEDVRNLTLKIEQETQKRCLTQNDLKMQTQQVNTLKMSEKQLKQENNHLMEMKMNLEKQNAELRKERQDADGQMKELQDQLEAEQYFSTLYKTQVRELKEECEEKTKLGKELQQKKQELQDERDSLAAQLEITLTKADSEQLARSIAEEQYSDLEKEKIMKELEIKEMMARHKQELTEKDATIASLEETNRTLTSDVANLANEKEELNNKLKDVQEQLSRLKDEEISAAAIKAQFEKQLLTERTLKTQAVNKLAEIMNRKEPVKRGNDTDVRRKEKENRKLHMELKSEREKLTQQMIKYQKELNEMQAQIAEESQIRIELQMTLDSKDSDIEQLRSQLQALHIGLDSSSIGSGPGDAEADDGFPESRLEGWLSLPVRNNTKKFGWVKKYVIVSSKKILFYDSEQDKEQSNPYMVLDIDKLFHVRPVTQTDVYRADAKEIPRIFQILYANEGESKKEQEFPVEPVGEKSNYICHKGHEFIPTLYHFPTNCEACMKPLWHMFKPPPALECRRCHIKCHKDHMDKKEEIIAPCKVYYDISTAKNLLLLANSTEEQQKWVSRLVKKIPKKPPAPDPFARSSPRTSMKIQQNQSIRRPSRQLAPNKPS

[2] = target: T2, Rho-associated protein kinase 1 (Homo sapiens, UniProt Q13464); assay: Inhibition of wild type partial length human ROCK1 (M1 to R415 residues) expressed in mammalian expression system by Euro-fins kinase profiler assay; method in brief: as §1
Target sequence in this assay (Q13464 whole entry, the tested form may be a part): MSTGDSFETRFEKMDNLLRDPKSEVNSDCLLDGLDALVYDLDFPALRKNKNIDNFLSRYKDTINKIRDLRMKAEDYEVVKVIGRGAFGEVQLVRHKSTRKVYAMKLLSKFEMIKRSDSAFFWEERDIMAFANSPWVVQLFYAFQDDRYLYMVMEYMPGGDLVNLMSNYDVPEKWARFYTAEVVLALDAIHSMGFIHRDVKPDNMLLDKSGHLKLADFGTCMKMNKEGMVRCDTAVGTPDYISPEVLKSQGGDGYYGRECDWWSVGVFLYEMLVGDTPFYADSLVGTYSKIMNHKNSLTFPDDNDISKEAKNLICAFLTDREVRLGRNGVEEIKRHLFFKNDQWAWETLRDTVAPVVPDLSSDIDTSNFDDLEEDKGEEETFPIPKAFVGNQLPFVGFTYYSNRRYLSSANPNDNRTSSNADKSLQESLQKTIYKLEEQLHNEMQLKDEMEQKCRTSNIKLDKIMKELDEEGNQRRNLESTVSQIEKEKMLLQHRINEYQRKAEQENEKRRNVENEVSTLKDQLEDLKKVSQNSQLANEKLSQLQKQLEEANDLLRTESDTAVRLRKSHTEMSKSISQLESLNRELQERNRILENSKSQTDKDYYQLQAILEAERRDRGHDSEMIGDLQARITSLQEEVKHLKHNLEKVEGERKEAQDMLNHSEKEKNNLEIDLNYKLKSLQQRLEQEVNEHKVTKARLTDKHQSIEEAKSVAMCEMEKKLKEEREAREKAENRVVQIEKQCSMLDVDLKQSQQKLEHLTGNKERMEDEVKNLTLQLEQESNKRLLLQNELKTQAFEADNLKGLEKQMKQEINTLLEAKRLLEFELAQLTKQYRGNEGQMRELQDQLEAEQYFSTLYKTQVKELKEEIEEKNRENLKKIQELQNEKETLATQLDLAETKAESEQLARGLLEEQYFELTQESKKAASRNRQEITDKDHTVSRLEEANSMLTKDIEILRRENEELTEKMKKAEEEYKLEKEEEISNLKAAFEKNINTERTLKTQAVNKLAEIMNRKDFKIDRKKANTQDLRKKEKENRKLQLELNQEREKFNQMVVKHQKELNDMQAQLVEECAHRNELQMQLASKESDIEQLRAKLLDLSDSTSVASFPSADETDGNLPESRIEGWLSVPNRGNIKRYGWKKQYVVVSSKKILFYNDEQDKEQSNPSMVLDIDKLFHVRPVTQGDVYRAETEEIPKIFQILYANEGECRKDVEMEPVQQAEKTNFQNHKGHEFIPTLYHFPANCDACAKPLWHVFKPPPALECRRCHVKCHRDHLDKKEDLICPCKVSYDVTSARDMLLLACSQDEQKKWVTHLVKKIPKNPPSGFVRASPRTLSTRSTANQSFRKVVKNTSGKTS

[3] = target: T1, Rho-associated protein kinase 2; assay: Inhibition of ROCK2 (unknown origin) at 10 uM
Method in brief: (§2)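 Kinase selectivity panel of 100 representative kinases, each tested at a fixed 10 µM; inhibition rate recorded per kinase. Values are averages of two independent experiments, mean ± SD.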
Target sequence in this assay (O75116 whole entry, looked up, the tested form may be a part): as the sequence (O75116 whole entry, the tested form may be a part) above

[4] = target: T2, Rho-associated protein kinase 1; assay: Inhibition of ROCK1 (unknown origin) at 10 uM; method in brief: as §2
Target sequence in this assay (Q13464 2-1354 limits assumed): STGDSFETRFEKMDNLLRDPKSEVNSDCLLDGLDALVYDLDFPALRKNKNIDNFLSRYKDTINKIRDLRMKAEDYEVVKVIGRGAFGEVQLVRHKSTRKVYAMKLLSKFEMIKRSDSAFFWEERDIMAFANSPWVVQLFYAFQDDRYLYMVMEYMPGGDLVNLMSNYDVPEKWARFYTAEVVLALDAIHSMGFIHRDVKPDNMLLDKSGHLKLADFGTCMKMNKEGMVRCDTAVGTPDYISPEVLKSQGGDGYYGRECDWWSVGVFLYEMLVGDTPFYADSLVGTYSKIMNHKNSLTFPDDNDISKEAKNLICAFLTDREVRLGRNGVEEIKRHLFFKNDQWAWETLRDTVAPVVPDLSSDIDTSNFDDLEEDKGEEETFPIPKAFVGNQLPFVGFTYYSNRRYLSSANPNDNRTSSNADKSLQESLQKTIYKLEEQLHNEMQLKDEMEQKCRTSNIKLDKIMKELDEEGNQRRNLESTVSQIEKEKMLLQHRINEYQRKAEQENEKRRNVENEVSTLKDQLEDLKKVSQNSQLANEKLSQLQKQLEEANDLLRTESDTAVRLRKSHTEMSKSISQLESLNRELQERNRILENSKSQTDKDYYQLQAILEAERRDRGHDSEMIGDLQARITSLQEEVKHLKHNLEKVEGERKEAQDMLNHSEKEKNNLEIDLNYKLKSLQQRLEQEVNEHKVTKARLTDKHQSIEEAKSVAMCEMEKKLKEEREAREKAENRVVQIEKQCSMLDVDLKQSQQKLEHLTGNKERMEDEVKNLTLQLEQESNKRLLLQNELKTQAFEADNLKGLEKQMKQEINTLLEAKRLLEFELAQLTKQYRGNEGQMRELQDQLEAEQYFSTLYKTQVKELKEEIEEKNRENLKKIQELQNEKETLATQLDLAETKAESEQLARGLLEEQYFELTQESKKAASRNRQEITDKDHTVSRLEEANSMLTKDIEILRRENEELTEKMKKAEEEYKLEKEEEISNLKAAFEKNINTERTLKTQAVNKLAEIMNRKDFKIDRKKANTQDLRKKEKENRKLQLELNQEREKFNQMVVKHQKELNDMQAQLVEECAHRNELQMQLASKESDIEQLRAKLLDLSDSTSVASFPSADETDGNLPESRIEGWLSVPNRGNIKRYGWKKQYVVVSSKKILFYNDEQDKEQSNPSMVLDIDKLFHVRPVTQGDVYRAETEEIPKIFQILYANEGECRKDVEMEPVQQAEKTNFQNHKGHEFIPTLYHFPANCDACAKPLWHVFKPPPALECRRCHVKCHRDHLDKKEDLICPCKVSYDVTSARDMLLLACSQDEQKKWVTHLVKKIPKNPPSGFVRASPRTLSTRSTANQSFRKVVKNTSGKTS

[5] = Toxicity in topically treated NZW rabbit assessed as hyperaemia measured after 3 hrs; parameters: species or system Oryctolagus cuniculus; details: in vivo, topical_or_ocular
[6] = test system: SH-SY5Y; assay: Effect on MYPT1 expression in human SH-SY5Y cells at 0.1 to 1 uM measured after 12 hrs by western blot assay; format: functional, cell-based; details: dose 0.1-1 µM
Method in brief: (§3)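 SH-SY5Y cells exposed to compound at 0.1, 0.3 and 1 µM for 12 h. Phospho-MYPT1 assessed by western blot, with immunoblots quantified. Significance versus untreated control by t test.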

[7] = target: LIM domain kinase 2 (Homo sapiens) (UniProt P53671); assay: Inhibition of LIMK2 (unknown origin) at 10 uM; method in brief: as §2
[8] = test system: Oryctolagus cuniculus; assay: Antiglaucoma activity in topically treated NZW rabbits assessed as reduction of intra ocular pressure measured after 1 hr relative to control; format: functional; parameters: scale not given: the % may be the effect or the level left
Method in brief: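 Ocular normotensive NZW rabbits received 0.3% eye drops topically in one eye and vehicle in the contralateral eye. IOP was followed over several hours after instillation and expressed as reduction from baseline, with the 1 h reading compared against vehicle.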

[9] = test system: SH-SY5Y; assay: Inhibition of human ROCK in human SH-SY5Y cells assessed as inhibition of phosphorylation of MYPT1 at 0.1 to 1 uM measured after 12 hrs by western blot assay; format: cell-based; details: dose 0.1-1 µM; method in brief: as §3

Sequence of LIM domain kinase 2 (Homo sapiens) (P53671 whole entry, looked up, the tested form may be a part): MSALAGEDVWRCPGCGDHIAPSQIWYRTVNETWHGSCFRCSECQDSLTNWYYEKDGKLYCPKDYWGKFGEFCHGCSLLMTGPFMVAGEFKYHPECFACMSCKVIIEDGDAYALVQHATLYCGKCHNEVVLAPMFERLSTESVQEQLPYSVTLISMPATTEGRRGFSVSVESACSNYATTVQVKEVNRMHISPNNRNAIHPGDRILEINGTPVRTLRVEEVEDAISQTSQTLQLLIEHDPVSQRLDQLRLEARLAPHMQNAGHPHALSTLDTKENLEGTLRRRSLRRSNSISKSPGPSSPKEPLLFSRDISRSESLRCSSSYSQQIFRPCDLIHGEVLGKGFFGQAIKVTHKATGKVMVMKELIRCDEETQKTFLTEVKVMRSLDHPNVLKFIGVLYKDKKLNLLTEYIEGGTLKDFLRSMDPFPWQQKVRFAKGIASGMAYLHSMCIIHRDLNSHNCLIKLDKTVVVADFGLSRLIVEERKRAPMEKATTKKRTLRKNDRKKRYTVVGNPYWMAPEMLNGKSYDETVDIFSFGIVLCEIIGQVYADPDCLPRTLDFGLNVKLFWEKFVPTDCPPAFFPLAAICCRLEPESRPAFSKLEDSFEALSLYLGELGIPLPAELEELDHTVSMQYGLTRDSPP

Row | IC50 [1] [nM] | IC50 [2] [nM] | SMILES | other results
1 | 9 | 208 | COC(=O)c1cccc(CN2CCOc3cc(-c4ccncc4)ccc3C2=O)c1 | –
2 | 15 | 103 | COc1cccc(CN2CCOc3cc(-c4ccnc5[nH]ccc45)ccc3C2=O)c1 | –
3 | 217 | 4490 | COc1cc(CN2CCOc3cc(-c4ccncc4)ccc3C2=O)cc(OC)c1 | –
4 | > 10000 | > 10000 | COc1cccc(CN2CCOc3cc(-c4cncnc4)ccc3C2=O)c1 | –
5 | 495 | 9240 | O=C1c2ccc(-c3ccncc3)cc2OCCN1Cc1cccc(OC(F)(F)F)c1 | –
6 | > 10000 | > 10000 | COc1cccc(CN2CCOc3cc(-c4ccc5c(c4)OCO5)ccc3C2=O)c1 | –
7 | 2110 | > 10000 | COc1cccc(CN2CCCc3cc(-c4ccc5[nH]ncc5c4)ccc3C2=O)c1 | –
8 | 50 | 3100 | N#Cc1cccc(CN2CCOc3cc(-c4ccncc4)ccc3C2=O)c1 | –
9 | 3 | 93 | COc1cccc(CN2CCOc3cc(-c4ccncc4)ccc3C2=O)c1 | inhibition [3]: Active; inhibition [4]: Active; Activity [5]: Non-Toxic; Activity [6]: inactive; inhibition [7]: Active; Activity [8]: 34.3%; inhibition [9]: Active
10 | 434 | 1460 | COc1cccc(CN2COc3cc(-c4ccc5[nH]ncc5c4)ccc3C2=O)c1 | –
11 | 5530 | > 10000 | COc1cccc(CN2CCOc3cc(-c4cnc5[nH]ccc5c4)ccc3C2=O)c1 | –
12 | 749 | 6010 | COc1cccc(CN2CC(C)(C)Oc3cc(-c4ccc5[nH]ncc5c4)ccc3C2=O)c1 | –
13 | 182 | 1080 | COc1cccc(CN2CCOc3cc(-c4ccc5[nH]ncc5c4)ccc3C2=O)c1 | –
14 | 133 | 1960 | O=C1c2ccc(-c3ccncc3)cc2OCCN1Cc1cccc(C(F)(F)F)c1 | –
15 | > 10000 | > 10000 | COc1cccc(CN2CCOc3cc(-c4ccc(N)nc4)ccc3C2=O)c1 | –
16 | 29 | 668 | O=Cc1cccc(CN2CCOc3cc(-c4ccncc4)ccc3C2=O)c1 | –
17 | 15 | 1140 | COc1cccc(CN2CCOc3cc(-c4ccnc(N)c4)ccc3C2=O)c1 | –
18 | 761 | > 10000 | COc1cccc(CN2CCOc3ccc(-c4ccncc4)cc3C2=O)c1 | –
